The list is not random: actives were taken first. Their share in the collection is about 3.5%.
RGS4 block: human RGS4 inhibition | P49798 | B-score at 10 µM | 0.45% of 310,000 active | HEK293 M3R/RGS4 inducible, Fluo-4 calcium flux; hits give high values; triggered by carbachol at its EC20;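 active = B-score, a plate-corrected calcium signal, over three deviations above library mean, with baseline fluorescence within five deviations of library mean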;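 also: RGS4 expression induced by doxycycline in cells with stable M3 receptor; B-score is computed from the integrated fluorescence ratio over baseline after carbachol; higher B-score means a larger calcium signal and so more RGS4 inhibition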
Target sequence (P49798 whole entry, looked up): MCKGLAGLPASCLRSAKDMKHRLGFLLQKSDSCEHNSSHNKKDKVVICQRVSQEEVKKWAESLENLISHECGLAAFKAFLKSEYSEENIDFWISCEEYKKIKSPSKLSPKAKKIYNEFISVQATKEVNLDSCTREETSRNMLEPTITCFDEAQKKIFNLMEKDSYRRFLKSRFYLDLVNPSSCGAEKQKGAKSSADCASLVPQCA
MrgX1 ag: activates human MrgX1 receptor signaling; Q96LB2; MrgX1-HEK293 cells, Fluo-4 calcium fluorescence, agonist mode; hits give high values; B-score at 10 µM; 0.44% of 310,000 active; AID 588627;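 active = calcium response B-score plate-corrected fluorescence ratio at least 3 library SD, with starting fluorescence B-score inside 5 SD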
Target sequence (Q96LB2 whole entry, looked up): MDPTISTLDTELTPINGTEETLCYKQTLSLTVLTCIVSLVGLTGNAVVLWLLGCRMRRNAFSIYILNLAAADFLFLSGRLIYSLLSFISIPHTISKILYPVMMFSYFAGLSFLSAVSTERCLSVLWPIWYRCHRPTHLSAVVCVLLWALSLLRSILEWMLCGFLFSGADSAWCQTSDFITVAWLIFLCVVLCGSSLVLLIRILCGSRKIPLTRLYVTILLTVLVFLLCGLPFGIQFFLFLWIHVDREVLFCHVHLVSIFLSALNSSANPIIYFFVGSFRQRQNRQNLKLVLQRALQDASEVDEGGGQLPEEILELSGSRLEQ
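Test system: HEK293 cells stably expressing human MrgX1 receptor; Input: fifteen thousand cells per well; Dosing: compound delivered in addition one of three; Schedule: overnight seeding, then 1 h dark dye loading; Technique: Fluo-4 NW calcium fluorescence; Measure: B-scored fluorescence response ratio; Controls: positive and negative controls per plate.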
MrgX1 PAM: human MrgX1 positive allosteric modulation, primary screen. Q96LB2. MrgX1-HEK293, Fluo-4 calcium flux, FDSS; hits give high values. B-score at 10 µM. 0.63% of 310,000 active. AID 588675;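 active = plate-corrected calcium response at least 3 library SD above typical, normal starting fluorescence, not activating the receptor alone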;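 also: compound read alongside a low EC10 to EC30 dose of BAM8-22 agonist; peak minus trough fluorescence over baseline measured at the second addition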
MrgX1 antagonist: blocks BAM8-22 activation of human MrgX1 receptor. 1.3% of 310,000 active. MRGX1-HEK293 calcium flux, Fluo-4, BAM8-22 antagonism; hits give low values. B-score at 10 µM. Q96LB2;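 active = calcium-response B-score plate-corrected more than 3 library SD below zero, starting fluorescence within 5 deviations, no agonist response on first addition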;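 also: peak minus trough fluorescence over baseline after final BAM8-22 challenge near maximal dose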
RGS4 pot: potentiators or activators of RGS4; HEK293 M3R/inducible RGS4, carbachol calcium flux Fluo4; hits give low values; B-score at 10 µM; 0.92% of 310,000 active; AID 463111;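 active = B-score of the integrated calcium signal more than 4 SD below the library mean, with starting fluorescence not abnormally high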;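 also: negative B-score means reduced calcium response which marks RGS4 activation or potentiation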
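Detection: kinetic calcium fluorescence imaging with Fluo4-AM dye, 2 µM / Material: HEK293 cells with stable M3R and inducible RGS4 / Schedule: recording 10 s baseline at 1 Hz, 100 s post-agonist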
RGS4 inh valid: validation of RGS4 inhibitors | shares compounds with RGS4 block | HEK293 M3R/RGS4, carbachol calcium Fluo-4 fluorescence; carbachol added at its EC20; 0 = buffer wells, 100 = carbachol control | calcium response, % at 10 µM | 65% of 1,700 active;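 active = duplicate-averaged calcium response above the buffer-only control mean plus 5 SD of those controls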;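 also: integrated fluorescence ratio F max minus min over baseline F0; higher response in RGS4-induced cells means RGS4 inhibition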
RGS4 uninduced: checks RGS4 inhibitor effects in non-induced HEK293 M3R cells; shares compounds with RGS4 block; carbachol calcium Fluo-4; submaximal (EC20) carbachol stimulus; buffer wells 0%, carbachol control wells 100%; activity (percent), % at 10 µM; 20% of 1,900 active; AID 493000; call rule not given here;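 also: RGS4 induction absent so cells express M3R without RGS4; higher means more calcium signal and flags a non-specific hit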
M3R basal Ca ctr: second counter-screen for RGS4 inhibitors: non-induced cells without carbachol | shares compounds with RGS4 block | HEK293 M3R/RGS4 non-induced, Fluo-4 calcium, no carbachol; normalised: buffer wells 0%, carbachol wells 100% | calcium response (agonist-mode artifact), % at 10 µM | 22% of 1,900 active;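 active = duplicate-averaged calcium rise in uninduced cells above buffer wells' mean plus 5 SD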
Active calls of the source: *; i = inactive; / = not tested or not shown.

SMILES	RGS4 block	MrgX1 ag	MrgX1 PAM	MrgX1 antagonist	RGS4 pot	RGS4 inh valid	RGS4 uninduced	M3R basal Ca ctr
O=C(CC1C(=O)NCCN1Cc1ccc(Cl)c(F)c1)NC1CCCCC1 (stereo not drawn)	i	i	i	i	i	/	/	/
Cc1ccc(N=Cc2sc(O)c3ccccc23)c(C)c1	i	i	i	i	i	/	/	/
CC1CC1C(=O)Nc1nc2ccc(S(C)(=O)=O)cc2s1 (stereo not drawn)	6.08*	i	i	i	i	i	i	i
Cc1cccc(NC(=O)COc2coc(CN3CCc4ccccc4C3)cc2=O)c1	i	i	i	i	i	/	/	/
CCOC(=O)N1CCN(S(=O)(=O)c2ccc(C(=O)NNc3nc4c(C)cccc4s3)cc2)CC1	i	i	i	i	i	/	/	/
O=C(CC1C(=O)NCCN1C(=O)Nc1ccccc1)Nc1cc(Cl)cc(Cl)c1 (stereo not drawn)	6.06*	i	i	i	i	23.0%*	i	i
CC(Oc1ccc(-c2ccccc2)c(F)c1)c1ccn(S(=O)(=O)c2ccc(F)cc2)n1 (stereo not drawn)	i	i	i	i	i	/	/	/
Cc1ccc(-n2nc3c(=O)n(CC(=O)NCc4cccs4)nc(C)c3c2C)cc1	4.86*	i	i	i	i	i	i	i
COC(=O)c1cc2c(ccn2-c2ccc(F)cc2)n1CC(C)C	10.9*	i	i	i	i	36.5%*	i	i
Cc1ccc(C2=NC3(CCCCC3)NC2=S)cc1	i	i	i	i	i	/	/	/
COc1cc2[nH]c3c(N4CCC(C(N)=O)CC4)ncnc3c2cc1OC	5.69*	i	i	i	i	i	i	i
Cc1ccc(-c2ccnc3c(Br)c(C)nn23)cc1	i	i	i	i	i	i	i	i
N/C(=N\OC(=O)C1CCCCC1)c1ccc(Br)cc1	i	i	i	i	i	/	/	/
O=c1[nH]c(NCCO)nc2c1C1(CCCC1)Cc1ccccc1-2	8.4*	i	i	i	i	43.0%*	70.0%*	22.5%*
COc1ccc(NCc2ccc(OC)c(Cn3ccnc3)c2)c(OC)c1	i	i	i	i	i	/	/	/
COc1ccccc1N(C(=O)c1ccco1)C(C(=O)NC1CCCC1)c1ccc(N2CCOCC2)cc1 (stereo not drawn)	i	i	i	i	i	/	/	/
O=C(CC1C(=O)NCCN1C(=O)Nc1ccc(F)cc1)Nc1ccc(F)cc1 (stereo not drawn)	i	i	i	i	i	/	i	i
Cc1ccc(C(=O)CNc2ccc(Cl)cc2)cc1	i	i	i	i	i	/	/	/
COc1ccc(-c2csc(Nc3ccc(S(=O)(=O)Nc4cc(C)on4)cc3)n2)cc1	14.5*	i	i	i	i	30.5%*	36.5%*	i
N#CC1=C(N)C(C#N)(C#N)C2(C(=O)Nc3ccccc32)C2CCCC=C12 (stereo not drawn)	5.4*	i	i	i	i	24.0%*	31.0%*	i
COC(=O)C1CCN(Cc2cc(=O)oc3cc(C)c(Cl)cc23)CC1	11.7*	i	i	i	i	16.5%*	i	i
COc1ccc(S(=O)(=O)NCCC(=O)NCc2ccc(F)cc2)cc1	i	i	i	i	i	/	i	i
CC1CCCN(CCCNC(=O)c2ccc3c(c2)N(Cc2ccccc2F)C(=O)c2ccccc2S3(=O)=O)C1 (stereo not drawn)	i	i	i	i	i	/	/	/
C#CCN(C(=O)c1ccc(OC2CCN(Cc3ccccn3)CC2)cc1)C1CCCCC1	i	i	i	i	i	/	/	/
Nc1ncc2c(n1)-c1ccoc1CC2	i	i	i	i	i	/	/	/
SMILES	RGS4 block	MrgX1 ag	MrgX1 PAM	MrgX1 antagonist	RGS4 pot	RGS4 inh valid	RGS4 uninduced	M3R basal Ca ctr
CC(=O)Nc1cccc(C(=O)/C=C/c2ccc(N(C)C)cc2)c1	i	63.4*	i	i	i	i	i	156.0%*
O=C1CCCC(O)=C1C(C#Cc1ccccc1)C1=C(O)CCCC1=O	6.69*	26.9*	i	i	i	50.5%*	i	11.0%*
O=Nc1c(O)n(Cc2ccc(Cl)cc2Cl)c2ccccc12	6.6*	i	i	i	i	5.5%*	i	i
CC(OC(=O)CCCC(=O)Nc1ccccc1)C(=O)c1ccccc1 (stereo not drawn)	i	i	i	i	i	/	/	/
Cc1ccc(NC(=O)c2cc3cc(OC(F)(F)F)ccc3[nH]2)cc1	i	i	i	i	i	/	/	/
CC1(C)Cc2c(C#N)c(N3CCCC3)nc(-c3ccco3)c2CO1	8.53*	i	i	i	i	6.0%*	i	13.0%*
COc1cc(/C=C2/C(=O)NN(c3cccc(F)c3)C2=O)ccc1OC(=O)c1ccco1	i	i	i	i	i	/	i	i
c1ccc2c(c1)nc(N1CCCCC1)c1ccccc12	7.6*	i	i	i	i	53.5%*	84.0%*	i
Cc1ccc(-n2c(SCC(=O)Nc3cccc(S(N)(=O)=O)c3)nc3ccccc32)cc1	i	i	i	i	i	/	/	/
COC(=O)c1nn(C23CC4CC(CC(C4)C2)C3)c2c1C(=O)N(c1ccc(F)cc1)C2=O	i	i	i	i	i	i	i	i
COc1ccc(-c2oc(NC(=O)CSc3ncn[nH]3)c(C#N)c2-c2ccc(OC)cc2)cc1	i	i	i	i	i	/	/	/
Cc1cc(C)n(-c2cc(C(C)(C)C)nc3c(-c4ccc(Cl)cc4)cnn23)n1	8.56*	i	i	i	i	33.0%*	i	i
CCCC(NC(=O)COc1cc2c(c3oc(=O)cc(C)c13)CCC(C)(C)O2)C(=O)O (stereo not drawn)	i	i	i	i	i	i	i	i
CCOC(=O)Nc1ccc2c(CN3CCC(C(=O)OC)CC3)cc(=O)oc2c1	4.93*	i	i	i	i	24.5%*	i	i
Cc1cc(O)ccc1N=Cc1c(C(F)(F)F)[nH][nH]c1=O	6.83*	i	i	i	i	17.5%*	i	21.0%*
CC(C)NC(=O)C(c1ccc(F)cc1)N(C(=O)CCC(=O)Nc1ccccn1)C1CCCC1 (stereo not drawn)	i	i	i	i	i	/	/	/
CCCCNc1c(N)n(CCC)c(=O)[nH]c1=O	i	i	i	i	i	/	/	/
Cc1cc(N(C)C)c(C#N)c(N2CCCCC2)n1	i	i	i	i	i	/	/	/
